Measurements taken from ChEMBL document CHEMBL4393705, “New chalcone-sulfonamide hybrids exhibiting anticancer and antituberculosis activity” (Eur J Med Chem, 2019).

Columns and labels:
[1] = tested on: MDA-MB-231; assay: Anticancer activity against human MDA-MB-231 cells assessed as cell growth inhibition measured after 48 hrs by SRB assay; format: functional; settings: MDA-MB-231, 48 h
Outline: (§1)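 NCI-60 five-dose screen at 100, 10, 1.0, 0.1 and 0.01 µM final. Cells in RPMI-1640 with 5% FBS and 2 mM glutamine were seeded 24 h ahead at 37°C, 5% CO2. Compound exposure was 48 h, followed by TCA fixation and SRB staining, read at 515 nm. GI50 is the concentration giving 50% lower net protein increase than control, using time-zero plates.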

[2] = tested on: PC-3; assay: Anticancer activity against human PC3 cells assessed as cell growth inhibition measured after 48 hrs by SRB assay; format: functional; settings: PC-3, 48 h; outline: as §1
[3] = tested on: A549; assay: Anticancer activity against human A549 cells assessed as cell growth inhibition measured after 48 hrs by SRB assay; format: functional; settings: A549, 48 h; outline: as §1
[4] = tested on: SK-MEL-5; assay: Anticancer activity against human SK-MEL-5 cells assessed as cell growth inhibition measured after 48 hrs by SRB assay; format: functional; settings: SK-MEL-5, 48 h
Outline: (§2)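 NCI 60-cell screen, five-dose mode at 100, 10, 1.0, 0.1 and 0.01 µM. Cells grown in RPMI-1640 with 5% FBS and 2 mM L-glutamine, seeded and held 24 h at 37°C, 5% CO2, then exposed for 48 h. Fixed with cold TCA (10% final), stained with 0.4% SRB and read at 515 nm. Time-zero plates were used. GI50 is the concentration giving 50% lower net protein increase than control.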

[5] = tested on: SNB-19; assay: Anticancer activity against human SNB19 cells assessed as cell growth inhibition measured after 48 hrs by SRB assay; format: functional; settings: SNB-19, 48 h; outline: as §2
[6] = tested on: CAKI-1; assay: Anticancer activity against human Caki1 cells assessed as cell growth inhibition measured after 48 hrs by SRB assay; format: functional; settings: CAKI-1, 48 h; outline: as §1
[7] = tested on: NCI-H322M; assay: Anticancer activity against human NCI-H322M cells assessed as cell growth inhibition measured after 48 hrs by SRB assay; format: functional; outline: as §1
[8] = tested on: RPMI-8226; assay: Anticancer activity against human RPMI8226 cells assessed as cell growth inhibition measured after 48 hrs by SRB assay; format: functional; settings: RPMI-8226, 48 h; outline: as §1
[9] = tested on: HOP-62; assay: Anticancer activity against human HOP62 cells assessed as cell growth inhibition measured after 48 hrs by SRB assay; format: functional; settings: HOP-62, 48 h; outline: as §1
[10] = tested on: BT-549; assay: Anticancer activity against human BT549 cells assessed as cell growth inhibition measured after 48 hrs by SRB assay; format: functional; settings: BT-549, 48 h; outline: as §1
[11] = tested on: Staphylococcus aureus; assay: Antibacterial activity against Staphylococcus aureus measured every 120 mins for 36 hrs by LB broth two-fold serial dilution method; format: functional
Outline: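 Panel of 12 laboratory and clinical S. aureus strains with varied drug-susceptibility patterns. Compounds were two-fold serially diluted in LB broth from a maximum of 32 mg/L. Growth was followed by OD600 every 120 min for 36 h. Vancomycin was the positive control, and runs were in duplicate.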

[12] = tested on: T47D; assay: Anticancer activity against human T47D cells assessed as cell growth inhibition measured after 48 hrs by SRB assay; format: functional; outline: as §2
[13] = tested on: HCT-116; assay: Anticancer activity against human HCT116 cells assessed as cell growth inhibition measured after 48 hrs by SRB assay; format: functional; settings: HCT-116, 48 h; outline: as §1
[14] = tested on: LOX IMVI; assay: Anticancer activity against human LOXIMVI cells assessed as cell growth inhibition measured after 48 hrs by SRB assay; format: functional; outline: as §1
[15] = tested on: SK-MEL-2; assay: Anticancer activity against human SK-MEL-2 cells assessed as cell growth inhibition measured after 48 hrs by SRB assay; format: functional; settings: SK-MEL-2, 48 h; outline: as §2
[16] = Selectivity index, ratio of LC50 for mouse 3T3 cells to MIC for Mycobacterium tuberculosis H37Rv ATCC27294; format: toxicity; settings: read-out: Selectivity Index
[17] = tested on: M14; assay: Anticancer activity against human M14 cells assessed as cell growth inhibition measured after 48 hrs by SRB assay; format: functional; settings: M14, 48 h; outline: as §1
[18] = tested on: NIH3T3; assay: Cytotoxicity against mouse 3T3 cells assessed as cell viability measured after 48 hrs by MTT assay; format: cell-based; settings: nih3t3, 48 h
Outline: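 3T3 fibroblasts in DMEM with 10% FBS and penicillin-streptomycin, seeded at 10^4 cells/well 24 h prior. Exposed 48 h to two-fold serial dilutions from a 100 mg/mL DMSO stock. MTT (5 mg/mL in PBS) added for 1.5 h, formazan dissolved in DMSO, read at 530 nm. Duplicate runs on different days. Value interpolated between DMSO (100%) and cycloheximide (0%) controls.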

[19] = tested on: SW-620; assay: Anticancer activity against human SW620 cells assessed as cell growth inhibition measured after 48 hrs by SRB assay; format: functional; settings: SW-620, 48 h; outline: as §2
[20] = tested on: HOP-92; assay: Anticancer activity against human HOP92 cells assessed as cell growth inhibition measured after 48 hrs by SRB assay; format: functional; settings: HOP-92, 48 h; outline: as §1
[21] = tested on: IGROV-1; assay: Anticancer activity against human IGROV1 cells assessed as cell growth inhibition measured after 48 hrs by SRB assay; format: functional; settings: IGROV-1, 48 h; outline: as §1
[22] = tested on: Hs-578T; assay: Anticancer activity against human Hs578T cells assessed as cell growth inhibition measured after 48 hrs by SRB assay; format: functional; outline: as §1
[23] = tested on: HCT-15; assay: Anticancer activity against human HCT15 cells assessed as cell growth inhibition measured after 48 hrs by SRB assay; format: functional; settings: HCT-15, 48 h; outline: as §1
[24] = tested on: NCI-H460; assay: Anticancer activity against human NCI-H460 cells assessed as cell growth inhibition measured after 48 hrs by SRB assay; format: functional; settings: NCI-H460, 48 h; outline: as §1
[25] = tested on: RXF 393; assay: Anticancer activity against human RXF393 cells assessed as cell growth inhibition measured after 48 hrs by SRB assay; format: functional; settings: RXF 393, 48 h; outline: as §1
[26] = tested on: CCRF-CEM; assay: Anticancer activity against human CCRF-CEM cells assessed as cell growth inhibition measured after 48 hrs by SRB assay; format: functional; outline: as §1
[27] = tested on: OVCAR-3; assay: Anticancer activity against human OVCAR3 cells assessed as cell growth inhibition measured after 48 hrs by SRB assay; format: functional; settings: OVCAR-3, 48 h; outline: as §1
[28] = tested on: HT-29; assay: Anticancer activity against human HT-29 cells assessed as cell growth inhibition measured after 48 hrs by SRB assay; format: functional; settings: HT-29, 48 h; outline: as §1
[29] = read-out: LC50 (the source's name)

**Q.** What does the source list for `COc1ccc(C(=O)/C=C/c2ccc(Cl)cc2)cc1S(N)(=O)=O`?
**A.** GI50 [1]: 3.48 µM; LC50 [1]: 40.1 µM; GI50 [2]: 2240 nM; LC50 [2]: 17 µM; GI50 [3]: 2690 nM; LC50 (concentration killing 50% of cells) [3]: 30.8 µM; GI50 [4]: 5.69 µM; CC50 [4, 29]: 42.7 µM; GI50 [5]: 3.1 µM; LC50 [5]: 33.4 µM; GI50 [6]: 2720 nM; LC50 [6]: 32.5 µM; GI50 [7]: 2040 nM; LC50 [7]: 28.8 µM; GI50 [8]: 2610 nM; CC50 [8, 29]: > 100 µM; GI50 [9]: 2510 nM; LC50 [9]: 31.2 µM; GI50 [10]: 2290 nM; LC50 [10]: 27.3 µM; MIC [11]: > 57 µM; GI50 [12]: 3.2 µM; LC50 [12]: 59 µM; GI50 [13]: 1360 nM; LC50 (concentration killing 50% of cells present at start) [13]: 5.36 µM; GI50 [14]: 1280 nM; LC50 (concentration giving 50% net cell kill) [14]: 5.47 µM; GI50 [15]: 12.4 µM; CC50 [15, 29]: 53.2 µM; selectivity ratio [16]: 0.29; GI50 [17]: 2130 nM; CC50 [17, 29]: 21.2 µM; LC50 [18]: 4.1 µM; GI50 [19]: 1760 nM; CC50 [19, 29]: 8.45 µM; GI50 [20]: 2140 nM; LC50 [20]: 21.4 µM; GI50 [21]: 2670 nM; LC50 (concentration giving 50% net cell kill) [21]: 48.1 µM; GI50 [22]: 3.28 µM; LC50 [22]: > 100 µM; GI50 [23]: 2140 nM; LC50 (concentration killing 50% of cells) [23]: 59.3 µM; GI50 [24]: 2580 nM; LC50 (concentration causing 50% net cell kill) [24]: 30 µM; GI50 [25]: 1980 nM; LC50 (concentration causing 50% net cell kill) [25]: 7.96 µM; GI50 [26]: 3.34 µM; LC50 [26]: > 100 µM; GI50 [27]: 2040 nM; LC50 [27]: 9.7 µM; GI50 [28]: 3.26 µM; LC50 (concentration giving 50% net cell kill) [28]: 84 µM
